PubChem BioAssay
Records with an inconclusive call do not appear. Activity calls are given as the source filed them.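 The calls were made as follows, unless noted: active = RAM network inhibition above 8.4% in each of two replicates, 3 SD over the compound average; inconclusive = above 8.4% inhibition in only one replicate; inactive = 8.4% inhibition or less in each replicate.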

How the values were obtained:
[1] = S. cerevisiae growth inhibition in permissive medium (OD615), pilot counter-assay for S. cerevisiae lifespan shortening project, permissive growth control (AID 705;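 active = growth inhibition above 25% in both replicates, a cutoff set 3 SD above the mean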); conditions: OD615, 24 h, at 10 µM, hits give high values
Procedure, shortened: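 Material: engineered DeaD yeast; Compound: one dose 10 µM, DMSO 0.25% final; Detection: absorbance (optical density) at 615 nm; Buffer or medium: permissive raffinose/galactose medium; Timing: 24 h exposure, 30 °C.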

[2] = S. cerevisiae growth inhibition in restrictive medium, OD615, pilot screen, restrictive growth control, yeast lifespan reduction project (AID 706;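 active = growth inhibition above a set limit, 3 SD over mean compound inhibition, in both replicates, cut at about 43% in these data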;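 also: modified DeaD lifespan yeast strain shifted to restrictive glucose medium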); conditions: OD615, 48 h, at 10 µM, hits give high values
Procedure, shortened: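 Buffer or medium: restrictive glucose medium (CSMM-D); test system: modified S. cerevisiae; doses: single dose of 10 µM compound final, 0.25% DMSO; schedule: 48 h compound exposure at 30 °C; detection: absorbance (optical density) measured at 615 nm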

[3] = doxorubicin toxicity protection in MRP-1 cells – H69AR cells, CellTiter-Glo, duplicate, MRP-1 activator project, pilot screen (AID 807;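 active = viability increase at or above a cutoff of the median across tested compounds plus 3 SD, cut at about 8.5% in these data, passing the limit was not always enough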;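 also: compound pretreatment 18-22 h then 72 h combined with doxorubicin; 0% = doxorubicin alone and 100% = vehicle without doxorubicin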); conditions: H69AR viability with doxorubicin, CellTiter-Glo luminescence; at 10 µM; hits give high values
[4] = viability of HCT116 without oncogenic beta-catenin – human colon tumor cells, pilot screen (AID 823;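 active = cell viability at or below a set limit in both duplicate runs, the limit being the all-compound median minus 4 SD, cut at about 23% in these data, passing the limit was not always enough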;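 also: 0% = wells killed by 20 µM Hyamine and 100% = untreated DMSO cell wells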); conditions: HCT116 beta-catenin knockout viability, CellTiter-Glo, 60 h; at 10 µM; hits give low values
[5] = viability of PTEN-null HCT116 cells – cell-based, HCT116 clonal line, CellTiter-Glo, pilot screen (AID 824;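 active = viability at or below 27.92% in each of two runs, the all-compound median minus 4 SD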;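 also: 0% = 20 µM Hyamine control and 100% = vehicle cell control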); conditions: HCT116 PTEN-deleted viability, 60 h, at 10 µM, hits give low values
[6] = RAM pathway blockade in budding yeast – dse1pr::URA3 reporter, 5-FOA selection, pilot screen (AID 869;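 active = inhibition over a set limit, the all-compound mean plus 3 SD, in both replicate runs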;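 also: 0% = DMSO wells with no growth and 100% = 10 µM 1-NA-PP1 with full growth; RAM network block rescues cells from 5-FOA so hits raise OD615 growth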); conditions: S. cerevisiae dse1pr::URA3 5-FOA growth, OD615, 2 d; at 10 µM; hits give high values; strain carries analog-sensitive mutant Cbk1 kinase
[7] = RAM signaling pathway blockade in yeast – S. cerevisiae, Pdr1DBD-CYC8 efflux-inhibited sensitized strain, primary screen (AID 1298);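 also: 0% = DMSO untreated cells without growth and 100% = 10 µM 1-NA-PP1 full growth; higher means more yeast growth rescued from 5-FOA killing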; conditions: S. cerevisiae cbk1-as DSE1-URA3 strain, 5-FOA growth OD615, 2 d; at 50 µM; hits give high values

COC(=O)c1ccc(C)c(NS(=O)(=O)c2ccc(OC)cc2)c1
inactive: growth inhibition [1] -0.83% | growth inhibition [2] -23.9% | viability increase [3] -5.33% | inhibition [6] 2.15% | RAM network inhibition [7] 9.79%
active: viability [4] 16.6% | viability [5] 20.5%

Cc1cc(NC(=O)c2cc(-c3cccs3)nc3ccccc23)no1
inactive: growth inhibition [1] 3.04% | growth inhibition [2] -5.12% | viability increase [3] -6.62% | viability [4] 29.3% | viability [5] 30.9% | inhibition [6] 2.11% | RAM network inhibition [7] 8.27%

COc1ccc2c(Cl)c(C(=O)NC3CCS(=O)(=O)C3)sc2c1 (configuration not stated)
inactive: growth inhibition [1] 1.61% | growth inhibition [2] -6.69% | viability increase [3] 2.14% | viability [4] 93.3% | viability [5] 99.3% | inhibition [6] 1.92% | RAM network inhibition [7] 1.43%

O=C(Cn1cnc2c(nnn2-c2ccccc2)c1=O)N1CCCc2ccccc21
inactive: growth inhibition [1] -10% | growth inhibition [2] -10.4% | viability increase [3] 0.06% | viability [4] 101% | viability [5] 101% | inhibition [6] 1.55% | RAM network inhibition [7] 5.32%

COCCOC(=O)C1=C(C)NC(=O)NC1c1c(F)cccc1Cl (configuration not stated)
inactive: growth inhibition [1] -7.95% | growth inhibition [2] -2.18% | viability increase [3] 0% | viability [4] 106% | viability [5] 95.8% | inhibition [6] 0.515% | RAM network inhibition [7] 0.88%

COc1cccc(-c2cc(C(F)(F)F)nc(N3CCOCC3)n2)c1
inactive: growth inhibition [1] -4.32% | growth inhibition [2] -9.04% | viability increase [3] 0.16% | viability [4] 73.5% | viability [5] 77.8% | inhibition [6] 1.38% | RAM network inhibition [7] 6.83%

O=C(NCc1cccnc1)c1cnn2ccccc12
inactive: growth inhibition [1] -7.88% | growth inhibition [2] -0.235% | viability increase [3] -1.28% | viability [4] 106% | viability [5] 90.9% | inhibition [6] 1.62% | RAM network inhibition [7] 0.38%

Cc1sc2ncnc(Sc3nnc4sc5ccccc5n34)c2c1C
inactive: growth inhibition [1] 6.21% | growth inhibition [2] -2.07% | viability increase [3] -3.97% | viability [4] 55.4% | viability [5] 65.2% | inhibition [6] 2.33% | RAM network inhibition [7] 5.95%

CCOC(=O)C(C)Sc1nnc(Cc2cc(=O)[nH]c(=O)[nH]2)n1-c1ccc(OCC)cc1 (configuration not stated)
inactive: growth inhibition [1] 2.12% | growth inhibition [2] -6.84% | viability increase [3] -0.85% | viability [4] 109% | viability [5] 101% | inhibition [6] 0.75% | RAM network inhibition [7] 2.89%

Cc1ccc(-n2nnc3c(=O)n(CC(=O)NCc4ccco4)cnc32)cc1
inactive: growth inhibition [1] -7.22% | growth inhibition [2] 2.02% | viability increase [3] -4.35% | viability [4] 67.6% | viability [5] 63.4% | inhibition [6] 3.36% | RAM network inhibition [7] 7.68%

CC(C)(C)NC(=O)c1ccc(NC(=O)C2COc3ccccc3O2)cc1 (configuration not stated)
inactive: growth inhibition [1] -6.05% | growth inhibition [2] -6.04% | viability increase [3] -0.73% | viability [4] 99.3% | viability [5] 96.4% | inhibition [6] 1.9% | RAM network inhibition [7] -0.88%

COc1ccc(C(=O)c2c[nH]c3ccccc23)cc1
inactive: growth inhibition [1] -4.92% | growth inhibition [2] 2.61% | viability increase [3] -1.32% | viability [4] 101% | viability [5] 96.4% | inhibition [6] 0.695% | RAM network inhibition [7] -1.45%

O=S(=O)(NCCc1csc(-c2cccnc2)n1)c1ccc(Cl)s1
inactive: growth inhibition [1] -15.7% | growth inhibition [2] 13.1% | viability increase [3] 0.96% | viability [4] 87.6% | viability [5] 85.5% | inhibition [6] 1.76% | RAM network inhibition [7] 3.12%

CC(C)Cc1cc(-c2ccco2)c(C#N)c(N)n1
inactive: growth inhibition [1] -11.4% | growth inhibition [2] -17.1% | viability increase [3] -4.39% | viability [4] 80.9% | viability [5] 89.4% | inhibition [6] 3.23% | RAM network inhibition [7] 9.01%

N#Cc1nc(-c2ccccc2Cl)oc1NCC1CCCO1 (configuration not stated)
inactive: growth inhibition [1] -2.88% | growth inhibition [2] 8.84% | viability increase [3] 0.31% | viability [4] 91.1% | viability [5] 86.8% | inhibition [6] 1.48% | RAM network inhibition [7] 1.33%

CCCOC(=O)CSC1=C(C#N)C(c2ccccc2Cl)CC(=O)N1 (configuration not stated)
inactive: growth inhibition [1] 1.49% | growth inhibition [2] -25.7% | viability increase [3] -1.57% | viability [4] 66.3% | viability [5] 75.5% | inhibition [6] 1.75% | RAM network inhibition [7] 2.16%

Nc1nc(Nc2ccccc2Br)nc(C(F)(F)F)n1
inactive: growth inhibition [1] -3.56% | growth inhibition [2] 4.02% | viability increase [3] 0.23% | viability [4] 104% | viability [5] 93.4% | inhibition [6] 1.84% | RAM network inhibition [7] 0.72%

COc1ccc(C(=O)/C=C/N2CCCCC2)cc1OC
active: growth inhibition [1] 53.1% | growth inhibition [2] 74.3%
inactive: viability increase [3] -4.55% | viability [4] 77.8% | viability [5] 86.6% | inhibition [6] 0.145% | RAM network inhibition [7] -1.38%

CCOC(=O)c1c(CC(C)C)csc1NC=O
inactive: growth inhibition [1] -4.46% | growth inhibition [2] -33.1% | viability increase [3] -1.84% | viability [4] 81.8% | viability [5] 80.1% | inhibition [6] 1.18% | RAM network inhibition [7] 0.88%

Cc1ccc(C(=O)NCCCn2ccnc2)o1
inactive: growth inhibition [1] -1.7% | growth inhibition [2] -6.83% | viability increase [3] 0.23% | viability [4] 101% | viability [5] 97.8% | inhibition [6] -0.265% | RAM network inhibition [7] 3.73%

CCSc1nc2ccccc2n1S(=O)(=O)c1ccccc1
inactive: growth inhibition [1] -13.9% | growth inhibition [2] -20.8% | viability increase [3] -0.8% | viability [4] 101% | viability [5] 100% | inhibition [6] 0.395% | RAM network inhibition [7] 1.37%

CCC(=NCCc1ccccc1)C1=C(O)CCC1=O
inactive: growth inhibition [1] 3.04% | growth inhibition [2] -0.44% | viability increase [3] -2.05% | viability [4] 98.3% | viability [5] 98.8% | inhibition [6] 0.325% | RAM network inhibition [7] 2.13%

O=C(Cn1cc2c(n1)CCCCC2)NCc1ccccc1
inactive: growth inhibition [1] -13.4% | growth inhibition [2] 0.525% | viability increase [3] -0.82% | viability [4] 102% | viability [5] 86.5% | inhibition [6] 1.06% | RAM network inhibition [7] 3.47%

O=C(Nc1ccc2nc(-c3cccnc3)[nH]c2c1)c1ccco1
inactive: growth inhibition [1] -2% | growth inhibition [2] -20.3% | viability increase [3] -2.85% | viability [4] 100% | viability [5] 97.4% | inhibition [6] 0.845% | RAM network inhibition [7] 4.67%

CC(C)C12CN3CC(C(C)C)(CN(C1)C31C(=O)Nc3ccccc31)C2=O (configuration not stated)
inactive: growth inhibition [1] -16.5% | growth inhibition [2] -17.8% | viability increase [3] -0.6% | viability [4] 90.3% | viability [5] 101% | inhibition [6] 1.05% | RAM network inhibition [7] 3.39%

CCCCC1CCC(c2nc(-c3cccnc3)no2)CC1 (configuration not stated)
inactive: growth inhibition [1] -7.54% | growth inhibition [2] 9.22% | viability increase [3] -0.18% | viability [4] 93.5% | viability [5] 88% | inhibition [6] -1.52% | RAM network inhibition [7] -1.92%

CC(C)N(CCc1ccncc1)C(=O)Nc1ccc(Cl)c(Cl)c1
inactive: growth inhibition [1] -4.55% | growth inhibition [2] -1.79% | viability increase [3] -0.23% | viability [4] 81.1% | viability [5] 87.8% | inhibition [6] 2.42% | RAM network inhibition [7] 3.94%

CCNc1nc(NCC)nc(Oc2ccc(OCC)nn2)n1
inactive: growth inhibition [1] -15.2% | growth inhibition [2] -14.6% | viability increase [3] -0.87% | viability [4] 88.1% | viability [5] 92.2% | inhibition [6] 2.82% | RAM network inhibition [7] 4.95%

O=C1c2ccccc2C(Nc2ccc3c(c2)OCCO3)N1c1ccccn1 (configuration not stated)
inactive: growth inhibition [1] -10.6% | growth inhibition [2] -13.5% | viability increase [3] -1.97% | viability [4] 81.5% | viability [5] 85.6% | inhibition [6] 1.86% | RAM network inhibition [7] 4.05%

COc1ccc(N(CC(=O)NCc2ccco2)S(=O)(=O)c2c(C)nn(C)c2C)cc1
inactive: growth inhibition [1] -11% | growth inhibition [2] -12.6% | viability increase [3] -4.02% | viability [4] 89.8% | viability [5] 92.6% | inhibition [6] 0.185% | RAM network inhibition [7] 0.73%

CCCCC(=O)OCCNC(=O)c1cc2ccccc2oc1=O
inactive: growth inhibition [1] -3.98% | growth inhibition [2] -0.93% | viability increase [3] -2.04% | viability [4] 92.3% | viability [5] 95.2% | inhibition [6] 2.96% | RAM network inhibition [7] 2.46%

CCOC(=O)COc1cccc2c(=O)n(CC(=O)N3CCc4ccccc43)ccc12
inactive: growth inhibition [1] -10.5% | growth inhibition [2] -15.5% | viability increase [3] -2.89% | viability [4] 98.6% | viability [5] 90.7% | inhibition [6] 1.25% | RAM network inhibition [7] 3.56%

Cc1ccc(OCC(O)CN2CCN(CC(O)COc3ccc(C)cc3Cl)CC2)c(Cl)c1 (configuration not stated)
inactive: growth inhibition [1] -5.18% | growth inhibition [2] -17.4% | viability increase [3] -4.02% | viability [4] 77.7% | viability [5] 81.8% | inhibition [6] 2.03% | RAM network inhibition [7] 2.76%

COc1ccc(S(=O)(=O)NCc2ccc3c(c2)cc(C)n3C)cc1
inactive: growth inhibition [1] -0.89% | growth inhibition [2] -11.2% | viability increase [3] -4.17% | viability [4] 99.1% | viability [5] 96% | inhibition [6] 1.31% | RAM network inhibition [7] 7.17%

CC(C)c1nc(SCC(=O)N2CCOCC2)c2c(=O)n(C)c(=O)n(C)c2n1
inactive: growth inhibition [1] 2.91% | growth inhibition [2] -8.92% | viability increase [3] -1.75% | viability [4] 102% | viability [5] 95.6% | inhibition [6] 2.57% | RAM network inhibition [7] -2.21%

CCOC(=O)Cn1c(=O)oc2cc(S(=O)(=O)Nc3ccc(F)cc3)ccc21
inactive: growth inhibition [1] -7.54% | growth inhibition [2] -3.97% | viability increase [3] 0.5% | viability [4] 96.7% | viability [5] 106% | inhibition [6] 1.07% | RAM network inhibition [7] 7.5%
